Assay: Toxicity liver stage against HepG2, at 10uM
Type: cell-based
Parameters: test concentration 10 uM, cell line HepG2-A16-CD81EGFP
Settings: human, HepG2-A16-CD81EGFP cells; read-out: INHIBITION
In short: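 Uninfected HepG2-A16-CD81EGFP cells, 3 × 10^3 per well, 1536-well, plated on prespotted compound at 10 μM final, parasite-free screening media added to match infected plates; puromycin 10 μM positive, DMSO 0.5% negative; run in parallel with 48 h PbLuc assay at 37 °C, 5% CO2; viability by CellTiter-Glo luminescence, normalized to controls.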

SMILES | cytotoxicity at 10 µM [%]
O=c1c2ccccc2nc2n1C(CSc1ccc(Cl)cc1)CN2 (configuration not stated) | 9.38
Cc1cccc(CNC(=O)C2CCC(=O)N(Cc3ccccc3F)C2)n1 (configuration not stated) | -3.75
COc1ccc2c(c1)nc1n2[C@@H](CNC(=O)c2cccnc2)COC1 | -3.74
Cc1ccccc1NC(=O)Nc1c[nH]c(=O)[nH]c1=O | 3.54
CCN1CCC(=O)N(C)Cc2cc(F)ccc21 | 9.78
NCCC(Cc1ccccc1)c1ccco1 (configuration not stated) | 0.45
COc1ccc2nnc(CCC(=O)Nc3nc4c(s3)CCCCC4)n2n1 | 4.98
COc1ncccc1C(=O)N1CC(c2nc(-c3ccco3)no2)C1 | 4.91
COC(=O)N1CCc2ccccc2C1C(=O)NCc1ccncc1 (configuration not stated) | -4.83
CN(C)CC1CSCCCN1C(=O)c1ccc(-n2cccc2)cc1 (configuration not stated) | 10
COC(C)(CNS(=O)(=O)c1cn(C)cn1)c1ccccc1F (configuration not stated) | -8.39
COc1ccc(CC(=O)N2CCC3(CC2)CCN(CC(C)C)C3=O)cc1 | 1.11
N#Cc1cnc2ccccc2c1N1CCC(C(=O)O)CC1 | 4.28
CCN(CC)CCCNC(=O)c1nn(CC)cc1Cl | 10.8
CC(=O)NCCCn1ncc2c(C)cccc21 | 9.68
CCC(=O)N1CCC(c2nc(N3CCOCC3)ncc2S(C)(=O)=O)CC1 | 3.65
Cc1cccc(Nc2ccc(C3CCN(Cc4ncc[nH]4)CC3)nc2)n1 | -2.83
Cc1c(CN2CCCC(n3c(=O)oc4ccccc43)C2)cnn1C (configuration not stated) | 6.62
Nc1cccc(C2CN(C(=O)CN3CCOCC3)CCO2)n1 (configuration not stated) | -8.83
O=C(NCCCN1CCOCC1)Nc1cnc2cc(Cl)ccc2c1O | 1.29
O=C(c1cnco1)N1C[C@@H]2CC[C@H](Oc3ccccc3F)[C@@H]2C1 | 5.22
COCCN1C(=O)CO[C@H]2CN(Cc3c[nH]nc3-c3ccccc3)C[C@@H]21 | -4.04

SMILES | cytotoxicity at 10 µM [%]
Cc1noc(C)c1CN(C)C(=O)C1CCCCN1S(C)(=O)=O (configuration not stated) | 5.04
O=C(CC1OCCc2ccccc21)NCC1(O)CCCCC1 (configuration not stated) | 1.07
CCOC(=O)NC1CCCN(c2cncc(Br)c2)C1 (configuration not stated) | -46.4
Cc1cc(Cn2cc(C#N)c(=O)c3ccccc32)no1 | 5.76
CC(=O)NCCCSC1CCN(c2ccccc2Cl)C1=O (configuration not stated) | -9.04
CC(C)Cc1nnc(NC(=O)NC(CCO)c2cccs2)s1 (configuration not stated) | 0.191
COC(=O)N1CCC(NC2CCSCC2)C1 (configuration not stated) | -8.23
Cc1cc(Br)ccc1C(=O)N(C)CCNS(C)(=O)=O | -54.1
COc1ccc(S(=O)(=O)NC(=O)c2ccccc2F)cc1OC | -2.72
Cn1cc(C(=O)N[C@@H]2CN(Cc3ccoc3)[C@@H]3CCCO[C@@H]32)cn1 | -104
CC(C)CNC(=O)[C@H]1CCS(=O)(=O)[C@@H]2CN(c3ncccn3)C[C@H]12 | -110
Cc1cnc(N2CCC3(C2)CN(S(=O)(=O)C2CC2)C3)nc1 | -106
CS(=O)(=O)N[C@@H]1CCO[C@]2(CCN(C(=O)c3cscn3)C2)C1 | -67.2
CCS(=O)(=O)N1CC[C@H]2O[C@@H](c3nnc(C)o3)CC[C@H]21 | -63.7
Cc1ccc(N2C[C@H](C(=O)N3CCOCC3)[C@@H]3CCO[C@@H]3C2)nn1 | -66.8
CN(C)CC(=O)N1Cc2ncn(C)c2C(COCC2CCOCC2)C1 (configuration not stated) | -71
O=C(CC1CC1)N1CCC2(CC1)CN(c1ncc(F)cn1)CCO2 | -72.8
CC(C)N(C)[C@@H]1CCN(C(=O)c2ccc[nH]2)[C@H]1Cc1cnn(C)c1 | -72
O=C(c1cscn1)N1CCC2(CCN(Cc3nccs3)CC2)CC1 | -71
Cn1ncc2c1C(COCC1CC1)CN(Cc1ccoc1)C2 (configuration not stated) | -1.21
O=C(C1CCOCC1)N1CC[C@H]2C[C@@H](c3ccncn3)O[C@@H]2C1 | -0.748
O=C(c1ccncc1)N1CCC2(CC1)CC(Oc1cccnc1)CO2 (configuration not stated) | -3.66

SMILES | cytotoxicity at 10 µM [%]
COc1cc(CN(Cc2ccccn2)CC(C)C)cc2c1OCO2 | -16
O=C(Cc1ccsc1)N1CCN(CCOc2ccccc2)CC1 | -4.6
CC/C(C)=C/CCN1CCN(C)C2(CCNC(=O)CC2)C1 (configuration not stated) | -48.2
CCN(Cc1nccn1C)C(=O)c1ccc(NCC(C)C)nc1 | -2.2
O=C(NCc1cc2n(n1)CCCN(Cc1ccc(Cl)s1)C2)C1CCC1 | 5.46
NC(=O)N1CCCC(C(=O)N2CCN(c3nsc4ccccc34)CC2)C1 (configuration not stated) | 7.86
CC1(C)CNC(=O)c2nc(-c3n[nH]c(=O)[nH]3)[nH]c2C1 | -4.07
CCN(CC)Cc1cc(C(=O)N2CC(C)(C)[C@@](C)(O)C2)c(C)o1 | 1.07
C[C@@H]1CN(C(=O)c2c[nH]c(=O)c(Cl)c2)CC[C@@]1(O)C1CCOCC1 | 1.09
CCc1ncc(C(=O)NCC2CCN(Cc3ccncc3)CC2)cn1 | 8.12
Cc1c(CN2CC[C@@H](N3CCC(O)CC3)[C@H](O)C2)[nH]c2ccc(Cl)cc12 | -3.96
CN1CCC2(CCC1=O)CCN(C(=O)Cc1ccc(O)c(F)c1)CC2 | -8.99
COc1cccc([C@H]2CN(CCCS(=O)(=O)N(C)C)C[C@@H]2N)c1 | -1.18
Cc1nccn1-c1ccc(NC(=O)C2CCCN2Cc2c[nH]cn2)cc1 (configuration not stated) | -15.2
Cc1nn2c(N3CCS(=O)(=O)CC3)cc(-c3ccccc3)nc2c1C | -6.43
O=C(NCCc1cccnc1)c1ccc2nccn2c1 | -38.6
CC(C)CN1CCCn2nc(CNC(=O)Cc3cccc(O)c3)cc2C1 | 4.69
O=C(NCC(F)F)c1ccc(S(=O)(=O)NCCc2cn[nH]c2)cc1 | 5.5
COc1ccnc(CN2CCC=C(C(C)NC(C)=O)C2)c1OC (configuration not stated) | -8.81
Cc1cnccc1N1CCCN(C(=O)CCCc2cn[nH]c2)CC1 | -30.3
CC(C)c1nccn1C1CCCN(C(=O)c2ccc3nncn3c2)C1 (configuration not stated) | -5.53
COC(=O)c1cccn1C1CCN(C(=O)c2c(C)noc2C)CC1 | -11.4

SMILES | cytotoxicity at 10 µM [%]
COC(CNC(=O)NCc1c(C)cc(C)[nH]c1=O)c1ccccc1 (configuration not stated) | -6.12
CCOc1ccnc(N2CCN(C(=O)c3ccc(C#N)cc3)CC2)n1 | -10.6
CSc1nccn1-c1ccc(C(=O)NCC2CC2)cc1 | -3.67
CC(C)CCc1nc(CN2CCOC(Cn3cncn3)C2)cs1 (configuration not stated) | -6.06
CNS(=O)(=O)c1ccc(C(=O)N2CCCC2c2ccncc2)o1 (configuration not stated) | -6.23
C=C(Cl)CN(C)C1CCN(CCc2ccccn2)CC1 | -2.93
Cc1ccc(-c2cc(CNC(=O)N3CCCN(C)CC3)on2)cc1 | -5.19
CC1CN(CC(=O)NCc2cccs2)CCN1c1nccs1 (configuration not stated) | -12.8
Cc1cccc(C2(C(=O)NC(C)Cn3ccnc3)CC2)c1 (configuration not stated) | 0.742
COc1c(C2CCCN2C(=O)c2c(C)noc2C(C)C)c(C)nn1C (configuration not stated) | 8.88
Cc1cnn(CC(=O)N2CCCN(c3nc(C)cs3)CC2)c1 | -4.71
COc1c(CNCc2ccc(OCC(N)=O)cc2)c(C)nn1C | -3.81
CCn1cnnc1CNC(=O)N(C)Cc1cccc(OC(F)F)c1 | -3.73
COc1ccc(CNC(=O)NCCc2csc(C)n2)cn1 | -7.05
Cc1nc(C)n(CC2CN(Cc3cccc4c3OCCO4)CCO2)n1 (configuration not stated) | -1.99
CCc1ncc2c(n1)CN(Cc1nc(-c3ccsc3)no1)CC2 | -4.99
CCC(=O)N(C)CC(=O)Nc1ccc(Br)cn1 | 7.48
Cc1ccc(CC(=O)NCCCNS(C)(=O)=O)cc1 | 3.1
N#Cc1ccccc1CN1CCCCC1Cn1cncn1 (configuration not stated) | -4.13
Cc1ccc(CN2C(=O)CCC23CCC(NC2CCOC2)CC3)cc1 (configuration not stated) | -3.04
O=C(c1ccco1)N1C[C@@H]2[C@@H](C1)OCC(=O)N2Cc1cccnc1 | 3.04
O=C1CCC2(CCN(c3ncc(F)cn3)CC2)N1Cc1ccncc1 | 5.02

SMILES | cytotoxicity at 10 µM [%]
Cc1noc([C@H]2C[C@H]3OCC[C@H]3N(Cc3ccc(F)cc3)C2)n1 | -76.4
COCC1c2c(cnn2C)CCN1Cc1ccco1 (configuration not stated) | 2.32
O=C(N[C@@H]1CN[C@H]2CCCO[C@H]21)c1cccnc1 | 5.25
CCOCC1CN(C(=O)c2ccncn2)Cc2cnn(CC)c21 (configuration not stated) | -68.3
O=C(N[C@@H]1CN(c2ncccn2)C[C@@H]2CCCO[C@@H]21)c1ccncc1 | 2.29
COCC1CN(CC2CC2)Cc2nccn2C1 (configuration not stated) | -76
Cc1cccc(CN2C[C@@H]3COC[C@]3(CNC(=O)C3CC3)C2)c1 | -107
COC[C@]12COC[C@H]1CN(Cc1cc(OC)cc(OC)c1)C2 | -6.33
Cc1cccc(CN2C[C@H](OCc3ccccn3)[C@H]3COC[C@H]32)n1 | -92.6
Cn1cc(C(=O)N2CC[C@@H]3[C@@H]2CCN3Cc2ccncc2)cn1 | -75.3
c1cc(COC[C@]23COC[C@H]2CN(Cc2ccsc2)C3)ccn1 | -90.9
Cc1ccc(N2CCCc3sc(C(=O)NCCC#N)nc32)nn1 | 11.6
COCC(=O)N1C[C@@H](OCc2ccncc2)[C@@H]2OCCC[C@@H]21 | -0.182
Cc1cccc(CN2CCc3nnc(CN4CCCC4=O)n3CC2)n1 | 5.31
CN1CCS(=O)(=O)[C@@H]2CCN(C(=O)CC(C)(C)C)CC[C@@H]21 | 1.2
O=C(c1ccncc1)N1CCCn2c(CN3CCCC3)nnc2C1 | -76.9
CN1C[C@H](NC(=O)c2cscn2)[C@@H]2OCCC[C@@H]21 | -112
CCCSCC(=O)N1C[C@H]2CC[C@@H](C1)N(Cc1ccccn1)C2=O | 3.32
O=C1Nc2ccccc2CN(CC=Cc2ccccc2)C12CCNC2 (configuration not stated) | 2.96

Source: ChEMBL document CHEMBL4513216, “Probing the Open Global Health Chemical Diversity Library for Multistage-Active Starting Points for Next-Generation Antimalarials” (ACS Infect Dis, 2020)
